From PubChem
RanGTP-Imp inh: inhibitors of RanGTP-importin-beta interaction, primary screen, biochemical, FRET, CFP-Ran, YFP-importin-beta, homogeneous. inhibition, % (concentration not given with the values). hit rate 1.1% among 300,000. cell-free CFP-Ran/YFP-importin-beta FRET ratio;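 active = more than half of the replicate wells show a fall in the fluorescence ratio signal beyond about 16%, limit read from the data, passing the limit was not always enough; inconclusive = exactly half of the replicate wells pass the set limit; inactive = fewer than half of replicates pass the limit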;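 note: 0% = DMSO wells and 100% = Ran loaded with GDP instead of GTP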
Runt-SMMHC FRET: Runt domain-CBFb-SMMHC interaction inhibition; hit rate 0.74% among 220,000; AID 1434; inhibition, % at 20 µM; Cerulean-Runt/Venus-CBFb-SMMHC FRET ratio 530/480, 1 h;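 active = mean inhibition across duplicate retests at 20 µM reaching about 50%, limit read from the data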;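 note: 0% = DMSO wells and 100% = wells with excess untagged CBFb-SMMHC; inhibitors lower the FRET ratio by blocking Runt binding to CBFb-SMMHC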
IMP-1 inh-1: blocks Pseudomonas aeruginosa IMP-1 metallo-beta-lactamase; purified IMP-1, nitrocefin hydrolysis, epi-absorbance fluorescence; hit rate 0.45% among 290,000; inhibition, % at 5.6 µM; AID 1556;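 active = inhibition above the mean plus 3 SD of all compounds in the same screening run, cut at about 4.5% in these data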;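 note: 0% = IMP-1 with DMSO and 100% = DMSO wells lacking enzyme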
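Test system: recombinant IMP-1 enzyme, purified / Medium: HEPES buffer pH 7.1 with ZnSO4 and Brij 35 / Doses: single dose, 5.6 µM / Times: 25 °C, 15 min preincubation, 25 min reaction / Detection: Epi-absorbance via hydrolysed-nitrocefin quenching of white-plate fluorescence, 480/530 nm, EDTA stop / Evaluation: percent inhibition from optical density relative to buffer-blank wells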
VIM-2 inhibitor: blocks Pseudomonas aeruginosa VIM-2 metallo-beta-lactamase; inhibition, % at 5.6 µM; hit rate 0.89% among 290,000; purified VIM-2, nitrocefin hydrolysis, epi-absorbance fluorescence;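 active = inhibition above the mean of all tested compounds plus 3 SD, cutoff set per screening run, cut at about 7.5% in these data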;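 note: red hydrolysis product quenches plate fluorescence so inhibitors raise well fluorescence; 0% = enzyme with DMSO and 100% = DMSO without enzyme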
Runt-CBFb FRET: Runt domain-CBFb interaction inhibition; Q01196+Q13951; Cerulean-Runt/Venus-CBFb FRET ratio 530/480, 1 h; inhibition, % at 20 µM; hit rate 0.46% among 220,000; AID 1496;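 active = inhibition over about 50% at 20 µM in the single-dose screen, limit read from the data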;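 note: 0% = DMSO wells and 100% = excess unlabeled CBFb competitor control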
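Assay system: Cerulean-Runt domain fusion protein, energy donor; Signal: fluorescence energy transfer, 422 nm excitation, 530/480 nm emission; Timing: 1 h compound exposure, room temperature; Control set: unlabeled CBFb; Medium: Tris buffer pH 7.5 with salts and BSA; Compound: single test concentration of 20 µM, 1% DMSO final; Probe or stimulus: Venus-CBFb 100 nM.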
IMP-1 inh-2: IMP-1 inhibition, counter-screen for VIM-2 inhibitors; inhibition, % at 5.6 µM; purified IMP-1, nitrocefin hydrolysis, epi-absorbance fluorescence; 1,300 tested, under 10 active; shares compounds with VIM-2 inhibitor; call rule not given here;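 note: 0% = enzyme with vehicle and 100% = vehicle without enzyme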
VIM-2 FRET inh: VIM-2 FRET inhibition, artifact counter-screen; shares compounds with VIM-2 inhibitor; hit rate 23% among 1,300; purified VIM-2, CCF2 FRET substrate hydrolysis; inhibition, % at 5.6 µM;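 active = inhibition above the mean of all tested compounds plus 3 SD, cut at about 19% in these data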;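 note: 0% = VIM-2 plus DMSO and 100% = no enzyme wells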
TEM-1 inh: selectivity counter-screen for VIM-2 inhibitors: E. coli TEM-1 inhibitors | inhibition, % at 5.6 µM | AID 1866 | hit rate 3% among 1,300 | shares compounds with VIM-2 inhibitor | Purified TEM-1, nitrocefin hydrolysis, epi-absorbance fluorescence;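 active = inhibition above that campaign's mean inhibition plus 3 SD, cut at about 0.46% in these data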;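 note: 0% = TEM-1 with DMSO and 100% = TEM-1 with 100 µM potassium clavulanate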
Target sequence (P62593 whole entry, looked up): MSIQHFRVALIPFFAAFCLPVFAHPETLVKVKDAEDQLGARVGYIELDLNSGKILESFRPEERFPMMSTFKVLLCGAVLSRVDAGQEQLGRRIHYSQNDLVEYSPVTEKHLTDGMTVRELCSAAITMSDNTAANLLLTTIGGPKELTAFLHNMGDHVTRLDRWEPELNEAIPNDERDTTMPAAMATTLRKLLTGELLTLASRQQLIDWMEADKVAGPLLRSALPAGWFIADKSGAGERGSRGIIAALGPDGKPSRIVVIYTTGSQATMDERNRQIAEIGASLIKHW
VIM-2 confirm 2: confirmation of P. aeruginosa VIM-2 metallo-beta-lactamase inhibitors; shares compounds with VIM-2 inhibitor; purified VIM-2, nitrocefin hydrolysis, epi-absorbance; inhibition, % at 5.6 µM; hit rate 96% among 1,300; AID 2187;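 active = inhibition of the VIM-2 beta-lactamase enzyme above about 11% from the earlier first-round screen, limit read from the data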;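 note: 0% = VIM-2 with DMSO and 100% = buffer wells without enzyme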
Active calls of the source: *; ? = inconclusive; . = not tested or not shown. Most compounds without a hit are left out; they make up all but 2.6% or so of the library.

SMILES	RanGTP-Imp inh	Runt-SMMHC FRET	IMP-1 inh-1	VIM-2 inhibitor	Runt-CBFb FRET	IMP-1 inh-2	VIM-2 FRET inh	TEM-1 inh	VIM-2 confirm 2
COc1ccc(COCC(O)CN2CCC(CN3C(=O)c4cccc5cccc(c45)C3=O)CC2)cc1OC (stereo not given)	4.6	1.3	-2.6	14.2*	-2.5	-4.1	2.7	-8.3	27.3*
CC(C)CN(C(=O)COC(=O)c1ccccc1NCc1ccco1)c1c(N)n(Cc2ccccc2)c(=O)[nH]c1=O	-2.5	.	.	.	.	.	.	.	.
CN1CCN(S(=O)(=O)c2ccc(NC(=S)NC(=O)c3ccccc3)cc2)CC1	-1.5	0.2	0.4	34.2*	-0.3	-2.4	-1.8	-6.1	63.0*
CN(C)c1ccc(-c2sc(Nc3ccccc3)n[n+]2-c2ccc(F)cc2)cc1	-0.6	.	0.1	-2.1	.	.	.	.	.
CC(/C=N/n1c(-c2cccnc2)n[nH]c1=S)=C\c1ccccc1	2.1	10.4	-2.5	5.7	.	.	.	.	.
Cc1c(Cl)c(-c2n[nH]c(=S)n2-c2ccc(F)cc2)nn1C	0.7	10.8	-3.0	16.2*	4.0	-2.1	42.1*	-4.3	29.7*
Fc1cccc(Nc2nc3ccccc3n3cnnc23)c1	2.3	.	-0.8	1.7	.	.	.	.	.
Cc1ccccc1-n1c(-c2ccncc2)n[nH]c1=S	2.3	3.7	.	.	4.5	.	.	.	.
COc1cccc(OCC(O)CN2CCC(CN3C(=O)c4cccc5cccc(c45)C3=O)CC2)c1 (stereo not given)	1.6	1.4	-0.9	14.1*	0.2	-4.0	-0.9	-4.3	22.1*
O=C(COc1ccc2c3c(c(=O)oc2c1)CCC3)NCc1ccccn1	4.2	.	1.4	17.3*	.	-3.3	-0.6	-6.6	23.3*
S=c1[nH]nc(-c2ccn[nH]2)n1-c1ccccc1Cl	4.6	-1.3	-4.2	16.6*	10.1	-3.3	34.1*	-3.5	22.3*
CCC(=O)Nc1nnc(/C=C/c2ccc(OC)cc2)s1	1.0	0.6	-2.8	-2.3	-2.2	.	.	.	.
CCOCCc1nnc(NC(=O)CCS(=O)(=O)c2ccccc2)s1	-0.2	.	-1.1	12.4*	.	-2.2	16.9	-2.7	14.4*
O=C(COc1cc2oc(=O)c3c(c2cc1Cl)CCC3)NCCCn1ccnc1	-4.6	.	-1.6	29.5*	.	-2.2	-5.0	-6.1	44.1*
CC(C)Oc1cccc(C(=O)NC(=S)Nc2ccc(N3CCN(C)CC3)cc2)c1	0.2	-4.4	0.7	55.7*	0.7	-3.3	-2.2	-9.3	70.3*
COCCN(C(=O)c1csnn1)C(C(=O)NC1CCCCC1)c1ccccc1F (stereo not given)	2.2	.	0.5	-0.8	.	.	.	.	.
O=C(Nc1ccc(Cl)cc1Cl)c1ccc2ncsc2c1	0.1	.	-2.4	-1.4	.	.	.	.	.
Cc1c(N=Cc2ccco2)c(=O)n(-c2ccccc2)n1C	1.3	-5.0	-1.4	-0.8	-1.0	.	.	.	.
Cc1cccc(-c2noc(CNC(=O)Nc3ccc(F)cc3)n2)c1	4.5	1.5	-3.9	-4.8	1.0	.	.	.	.
Cc1nc(NCCCn2ccnc2)c2ccccc2n1	-0.9	-3.9	-1.5	19.9*	-0.8	-3.7	-1.2	-6.1	35.4*
CCc1cc(=O)oc2c(C)c(OCC(=O)N3CCC[C@@H]3C(=O)O)ccc12	?	.	-2.1	22.8*	.	-3.0	38.7*	-6.7	29.1*
COC(=O)c1ccsc1NC(=O)C1=COCCO1	-5.1	1.3	-0.9	13.0*	0.6	-2.4	-2.5	-5.3	12.2*
COc1ccc2nc3cc(Cl)ccc3c(Nc3cc(CN4CCCC4)c(O)c(CN4CCCC4)c3)c2n1	?	.	-5.7	20.6*	.	-5.2	-12.2	-9.8	32.9*
COc1c(O)cc2oc(-c3ccc(O)cc3)cc(=O)c2c1O	12.5	1.4	.	.	3.3	.	.	.	.
Cc1ccc(-n2c(-c3nn(C)cc3Cl)n[nH]c2=S)cc1	-3.3	4.6	-3.8	17.0*	6.2	-2.4	50.0*	-6.7	30.9*
SMILES	RanGTP-Imp inh	Runt-SMMHC FRET	IMP-1 inh-1	VIM-2 inhibitor	Runt-CBFb FRET	IMP-1 inh-2	VIM-2 FRET inh	TEM-1 inh	VIM-2 confirm 2
CCOc1ccc(C(=O)Nc2nnc(SCC(=O)NCC3CCCO3)s2)cc1OCC (stereo not given)	1.5	.	-2.8	-1.3	.	.	.	.	.
Cc1cc(-c2ccc(C)c(S(=O)(=O)NCCc3ccc(S(N)(=O)=O)cc3)c2)on1	-1.3	.	-4.8	-3.1	.	.	.	.	.
CCCn1c(C(C)C)n[nH]c1=S	0.8	5.9	-2.7	26.4*	4.1	-3.7	54.1*	-6.9	35.3*
CCc1cc(=O)oc2cc(OCC(=O)NCCCn3ccnc3)c(Cl)cc12	-0.7	.	-1.2	23.6*	.	-2.7	-6.6	-5.2	34.6*
Cc1ccc2c(c1)C(=O)CCN2	?	-152.2	-2.7	-2.0	-41.4	.	.	.	.
Cc1cc(N2CCOCC2)nc(N)n1	2.6	-0.1	-2.1	-1.6	0.3	.	.	.	.
O=C(NC1CCCC1)[C@@H]1CSC2c3ccccc3C(=O)N21 (stereo not given in full)	-1.1	.	-1.8	-0.9	.	.	.	.	.
O=[N+]([O-])c1ccccc1/C=N/n1c(C2CCCCC2)n[nH]c1=S	5.6	16.1	-4.7	-1.5	20.4	.	.	.	.
COc1ccc(S(=O)(=O)N2CCSC2C)cc1C (stereo not given)	-1.8	.	-2.0	-1.9	.	.	.	.	.
CCN(CCN(C)C)C(=O)c1ccc2c(c1NCCO)C(=O)c1ccccc1C2=O	0.0	1.2	-1.1	14.3*	-2.0	-3.5	1.9	-9.0	23.1*
COc1ccc(Nc2c3c(nc4ccccc24)CCCC3)cc1OC	?	-1.5	-3.3	16.1*	.	-2.8	-1.3	-6.8	29.7*
Cc1cc(C)n(-c2cccc(Cl)c2)c(=O)c1C#N	-4.1	2.2	-3.2	-1.9	-1.4	.	.	.	.
COc1ccc2c(C)c(C)c(=O)oc2c1OC	-0.8	0.0	-3.0	2.4	-0.6	.	.	.	.
CN1C(=O)C2(N=c3ccccc3=N2)c2ccccc21	0.1	-2.7	-1.2	19.0*	-3.7	-2.2	1.1	-5.5	34.3*
NC(=NC1CCCCC1)NS(=O)(=O)c1ccccc1	3.5	.	-0.5	-2.3	.	.	.	.	.
O=[N+]([O-])c1ccccc1/C=N/n1c(C(F)(F)F)n[nH]c1=S	-2.4	8.0	-2.8	14.0*	15.1	-4.0	54.9*	-8.1	35.8*
Cc1cccn2c(=O)c3cc(C(=O)NCCc4ccccc4)c(=N)n(CCCn4ccnc4)c3nc12	177.8*	81.6*	-1.1	14.1*	8.7	-1.8	-39.0	-5.5	50.8*
OCCCc1n[nH]c(=S)n1-c1ccccc1	-0.5	4.2	-1.9	23.2*	3.0	-3.3	37.8*	-6.9	27.4*
CC(C)NC(=O)C(=O)NCCCN1CCOCC1	-2.0	-0.5	-2.5	-5.5	-0.3	.	.	.	.
